Laboratory results reported in ChEMBL document CHEMBL1149321, “Synthesis, radiosynthesis, and biological evaluation of carbon-11 and iodine-123 labeled 2beta-carbomethoxy-3beta-[4'-((Z)-2-haloethenyl)phenyl]tropanes: candidate radioligands for in vivo imaging of the serotonin transporter” (J Med Chem, 2004).

How the values were obtained:
Rattus norvegicus [1] = assay: Distribution of the radio labelled compound in cerebellum of rat brain after intravenous administration in absence of blocker after 60 min; assay type: ADME, organism-based; conditions: in vivo, 1 h
Procedure, shortened: (§1)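 Male Sprague–Dawley rats (200–250 g), ketamine/xylazine anesthesia, tail-vein cannula. Blocker (4 mg/kg) or nothing given 15 min before iv [123I]ZIET in 10% ethanol/saline. Killed 60 min post-tracer.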

Rattus norvegicus [2] = assay: Distribution of the radio labelled compound in cerebellum of rat brain after intravenous administration in presence of RTI-113 after 60 min; assay type: ADME, organism-based; conditions: in vivo, 1 h; procedure, shortened: as §1
Rattus norvegicus [3] = assay: Distribution of the radio labelled compound in hippocampus of rat brain after intravenous administration in absence of blocker after 60 min; assay type: ADME, organism-based; conditions: in vivo, 1 h
Procedure, shortened: (§2)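 Male Sprague–Dawley rats (200–250 g) under ketamine/xylazine anaesthesia with tail-vein cannulas. Blocker or none given 15 min before ~20 μCi [123I] tracer iv in 0.2 mL 10% ethanol/saline; blocker dose 4 mg/kg.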

Rattus norvegicus [4] = assay: Distribution of the radio labelled compound in hippocampus of rat brain after intravenous administration in presence of reboxetine after 60 min; assay type: ADME, organism-based; conditions: in vivo, 1 h; procedure, shortened: as §2
Rattus norvegicus [5] = assay: Distribution in hypothalamus of rat brain after intravenous administration by using [123I]ZIET after 60 min; assay type: ADME, organism-based; conditions: in vivo, 1 h
Procedure, shortened: (§3)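 Male Sprague–Dawley rats (200–250 g), fed ad libitum, given ~20 μCi radiotracer iv via tail-vein cannula in 0.2 mL 10% ethanol/saline under ketamine/xylazine im anesthesia. Killed at 5, 30, 60 or 120 min (n = 5; n = 4 at 120 min). Brain regions dissected, weighed, gamma-counted with dose standards, decay-corrected; mean %ID/g ± SE.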

Rattus norvegicus [6] = assay: Distribution in occipital cortex of rat brain after intravenous administration by using [123I]ZIET after 120 min; assay type: ADME, organism-based; conditions: in vivo, 2 h; procedure, shortened: as §3
Rattus norvegicus [7] = assay: Distribution in occipital cortex of rat brain after intravenous administration by using [123I]ZIET after 5 min; assay type: ADME, organism-based; conditions: in vivo; procedure, shortened: as §3
Rattus norvegicus [8] = assay: Distribution in rest of rat brain after intravenous administration by using [123I]ZIET after 120 min; assay type: ADME, organism-based; conditions: in vivo, 2 h; procedure, shortened: as §3
Rattus norvegicus [9] = assay: Distribution in rest of rat brain after intravenous administration by using [123I]ZIET after 5 min; assay type: ADME, organism-based; conditions: in vivo; procedure, shortened: as §3
Rattus norvegicus [10] = assay: Distribution in thyroid of rat brain after intravenous administration by using [123I]ZIET after 30 min; assay type: ADME, organism-based, Thyroid gland; conditions: in vivo, 0.5 h; procedure, shortened: as §3
Rattus norvegicus [11] = assay: Distribution of the radio labelled compound in blood of rat brain after intravenous administration in presence of reboxetine after 60 min; assay type: ADME, organism-based; conditions: in vivo, 1 h; procedure, shortened: as §1
Rattus norvegicus [12] = assay: Distribution of the radio labelled compound in brainstem of rat brain after intravenous administration in absence of blocker after 60 min; assay type: ADME, organism-based; conditions: in vivo, 1 h; procedure, shortened: as §1
Rattus norvegicus [13] = assay: Distribution of the radio labelled compound in brainstem of rat brain after intravenous administration in presence of RTI-113 after 60 min; assay type: ADME, organism-based; conditions: in vivo, 1 h; procedure, shortened: as §1
Rattus norvegicus [14] = assay: Distribution of the radio labelled compound in brainstem of rat brain after intravenous administration in presence of reboxetine after 60 min; assay type: ADME, organism-based; conditions: in vivo, 1 h; procedure, shortened: as §1
Rattus norvegicus [15] = assay: Distribution in hippocampus of rat brain after intravenous administration by using [123I]ZIET after 60 min; assay type: ADME, organism-based; conditions: in vivo, 1 h; procedure, shortened: as §3
Rattus norvegicus [16] = assay: Distribution in hypothalamus of rat brain after intravenous administration by using [123I]ZIET after 30 min; assay type: ADME, organism-based; conditions: in vivo, 0.5 h; procedure, shortened: as §3
Rattus norvegicus [17] = assay: Distribution of the radio labelled compound in rest of rat brain after intravenous administration in presence of reboxetine after 60 min; assay type: ADME, organism-based; conditions: in vivo, 1 h; procedure, shortened: as §2
Rattus norvegicus [18] = assay: Distribution of the radio labelled compound in striatum of rat brain after intravenous administration in presence of reboxetine after 60 min; assay type: ADME, organism-based; conditions: in vivo, 1 h; procedure, shortened: as §2
Rattus norvegicus [19] = assay: Distribution of the radio labelled compound in thyroid of rat brain after intravenous administration in absence of blocker after 60 min; assay type: ADME, organism-based, Thyroid gland; conditions: in vivo, 1 h; procedure, shortened: as §2
Rattus norvegicus [20] = assay: Distribution of the radio labelled compound in thyroid of rat brain after intravenous administration in presence of RTI-113 after 60 min; assay type: ADME, organism-based, Thyroid gland; conditions: in vivo, 1 h; procedure, shortened: as §2
Rattus norvegicus [21] = assay: Distribution of the radio labelled compound in thyroid of rat brain after intravenous administration in presence of citalopram after 60 min; assay type: ADME, organism-based, Thyroid gland; conditions: in vivo, 1 h; procedure, shortened: as §2
Rattus norvegicus [22] = assay: Distribution of the radio labelled compound in thyroid of rat brain after intravenous administration in presence of reboxetine after 60 min; assay type: ADME, organism-based, Thyroid gland; conditions: in vivo, 1 h; procedure, shortened: as §2
Rattus norvegicus [23] = assay: Distribution in blood of rat brain after intravenous administration by using [123I]ZIET after 5 min; assay type: ADME, organism-based; conditions: in vivo; procedure, shortened: as §3
Rattus norvegicus [24] = assay: Distribution in blood […] after intravenous administration by using [123I]-ZIET after 60 min; assay type: ADME, organism-based; conditions: in vivo, 1 h; procedure, shortened: as §3
Rattus norvegicus [25] = assay: Distribution in brainstem of rat brain after intravenous administration by using [123I]ZIET after 5 min; assay type: ADME, organism-based; conditions: in vivo; procedure, shortened: as §3
Rattus norvegicus [26] = assay: Distribution in brainstem of rat brain after intravenous administration by using [123I]ZIET after 60 min; assay type: ADME, organism-based; conditions: in vivo, 1 h; procedure, shortened: as §3
Rattus norvegicus [27] = assay: Distribution in cerebellum of rat brain after intravenous administration by using [123I]ZIET after 120 min; assay type: ADME, organism-based; conditions: in vivo, 2 h; procedure, shortened: as §3
Rattus norvegicus [28] = assay: Distribution in cerebellum of rat brain after intravenous administration by using [123I]ZIET after 5 min; assay type: ADME, organism-based; conditions: in vivo; procedure, shortened: as §3
Rattus norvegicus [29] = assay: Distribution in frontal cortex of rat brain after intravenous administration by using [123I]ZIET after 120 min; assay type: ADME, organism-based; conditions: in vivo, 2 h; procedure, shortened: as §3
Rattus norvegicus [30] = assay: Distribution in frontal cortex of rat brain after intravenous administration by using [123I]-ZIET after 30 min; assay type: ADME, organism-based; conditions: in vivo, 0.5 h; procedure, shortened: as §3
Rattus norvegicus [31] = assay: Distribution of the radio labelled compound in occipital cortex of rat brain after intravenous administration in presence of RTI-113 after 60 min; assay type: ADME, organism-based; conditions: in vivo, 1 h; procedure, shortened: as §2
Rattus norvegicus [32] = assay: Distribution of the radio labelled compound in rest of rat brain after intravenous administration in absence of blocker after 60 min; assay type: ADME, organism-based; conditions: in vivo, 1 h; procedure, shortened: as §2
[33] = Ratio of radioactivity in brainstem of rat brain to that of rat cerebellum after intravenous administration after 60 min; assay type: functional
Procedure, shortened: (§4)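 Male Sprague–Dawley rats (200–250 g) given ~20 μCi [123I] tracer iv in 0.2 mL 10% ethanol/saline under ketamine/xylazine; killed at 5, 30, 60, 120 min (n = 5; n = 4 at 120 min). Brain regions dissected, gamma counted, decay-corrected to %ID/g; regional uptake divided by cerebellum.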

[34] = Ratio of radioactivity in hippocampus of rat brain to that of rat cerebellum after intravenous administration after 60 min; assay type: functional; procedure, shortened: as §4
[35] = Ratio of radioactivity in hypothalamus of rat brain to that of rat cerebellum after intravenous administration after 5 min; assay type: functional; procedure, shortened: as §4
[36] = Ratio of radioactivity in hypothalamus of rat brain to that of rat cerebellum after intravenous administration after 60 min; assay type: functional; procedure, shortened: as §4
[37] = Ratio of radioactivity in occipital cortex of rat brain to that of rat cerebellum after intravenous administration after 120 min; assay type: functional; procedure, shortened: as §4
[38] = Ratio of radioactivity in occipital cortex of rat brain to that of rat cerebellum after intravenous administration after 30 min; assay type: functional; procedure, shortened: as §4
[39] = Ratio of radioactivity in occipital cortex of rat brain to that of rat cerebellum after intravenous administration after 60 min; assay type: functional; procedure, shortened: as §4
[40] = Ratio of radioactivity in rest of rat brain to that of rat cerebellum after intravenous administration after 120 min; assay type: functional; procedure, shortened: as §4
[41] = Ratio of radioactivity in rest of rat brain to that of rat cerebellum after intravenous administration after 30 min; assay type: functional; procedure, shortened: as §4
[42] = Ratio of radioactivity in rest of rat brain to that of rat cerebellum after intravenous administration after 5 min; assay type: functional; procedure, shortened: as §4
[43] = Ratio of radioactivity in striatum of rat brain to that of rat cerebellum after intravenous administration after 60 min; assay type: functional; procedure, shortened: as §4
[44] = Ratio of radioactivity in hypothalamus of rat brain to that of rat cerebellum after intravenous administration after 120 min; assay type: functional; procedure, shortened: as §4

Structure (SMILES): COC(=O)C1C(c2ccc(/C=C\[123I])cc2)CC2CCC1N2C (centres undefined)
- Activity (Rattus norvegicus [1]): 0.15
- Activity (Rattus norvegicus [2]): 0.13
- Activity (Rattus norvegicus [3]): 0.4
- Activity (Rattus norvegicus [4]): 0.41
- Activity (Rattus norvegicus [5]): 0.69
- Activity (Rattus norvegicus [6]): 0.42
- Activity (Rattus norvegicus [7]): 0.45
- Activity (Rattus norvegicus [8]): 0.39
- Activity (Rattus norvegicus [9]): 0.38
- Activity (Rattus norvegicus [10]): 0.74
- Activity (Rattus norvegicus [11]): 0.26
- Activity (Rattus norvegicus [12]): 0.33
- Activity (Rattus norvegicus [13]): 0.35
- Activity (Rattus norvegicus [14]): 0.36
- Activity (Rattus norvegicus [15]): 0.63
- Activity (Rattus norvegicus [16]): 0.68
- Activity (Rattus norvegicus [17]): 0.34
- Activity (Rattus norvegicus [18]): 0.45
- Activity (Rattus norvegicus [19]): 0.54
- Activity (Rattus norvegicus [20]): 1.01
- Activity (Rattus norvegicus [21]): 0.93
- Activity (Rattus norvegicus [22]): 1.12
- Activity (Rattus norvegicus [23]): 0.45
- Activity (Rattus norvegicus [24]): 0.43
- Activity (Rattus norvegicus [25]): 0.35
- Activity (Rattus norvegicus [26]): 0.54
- Activity (Rattus norvegicus [27]): 0.14
- Activity (Rattus norvegicus [28]): 0.34
- Activity (Rattus norvegicus [29]): 0.48
- Activity (Rattus norvegicus [30]): 0.82
- Activity (Rattus norvegicus [31]): 0.42
- Activity (Rattus norvegicus [32]): 0.37
- Ratio [33]: 2
- Ratio [34]: 2.3
- Ratio [35]: 1.1
- Ratio [36]: 2.6
- Ratio [37]: 3
- Ratio [38]: 1.8
- Ratio [39]: 2.3
- Ratio [40]: 2.8
- Ratio [41]: 1.6
- Ratio [42]: 1.1
- Ratio [43]: 2.6
- Ratio [44]: 4.3
